The target in assay [1] is T1, 5-hydroxytryptamine receptor 1B (Homo sapiens, UniProt P28222). Description: Displacement of [3H]GR125743 from 5HT1B receptor transfected in CHO cells. Format: cell-based. The essentials:
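Competition binding used a stably transfected CHO cell line expressing 5HT1B receptor. [3H]-GR125743 was the radioligand, and Ki values were derived from displacement.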

The target of assay [2] is T1, 5-hydroxytryptamine receptor 1B. Description: Antagonist activity at 5HT1B receptor expressed in CHO cells assessed as effect on 5-HT-induced stimulation of [35S]GTP-gamma-S binding at 10 uM. The assay is classed as functional, cell-based.

T1 sequence (P28222 whole entry): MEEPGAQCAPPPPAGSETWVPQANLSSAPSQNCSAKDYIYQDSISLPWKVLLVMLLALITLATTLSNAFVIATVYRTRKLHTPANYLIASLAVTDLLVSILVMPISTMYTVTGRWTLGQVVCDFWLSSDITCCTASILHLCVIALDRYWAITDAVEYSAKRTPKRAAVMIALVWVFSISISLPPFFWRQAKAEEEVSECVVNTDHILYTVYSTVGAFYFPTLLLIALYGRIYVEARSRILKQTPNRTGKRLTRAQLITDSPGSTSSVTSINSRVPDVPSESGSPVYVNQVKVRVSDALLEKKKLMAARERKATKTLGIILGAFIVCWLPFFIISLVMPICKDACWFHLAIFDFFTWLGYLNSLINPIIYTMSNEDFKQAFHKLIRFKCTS

For `COc1cc(N(C)CCN(C)C)c2[nH]c(C(=O)Nc3ccc(N4CCOCC4)cc3)cc(=O)c2c1`, the affinity in assay [1] corresponds to a Ki of 0.392 µM.

As for `CCN1CCC(N(CC)c2cc(OC)cc3c(=O)cc(C(=O)Nc4ccc(N5CCOCC5)cc4)[nH]c23)C1` (stereo not given), the inhibitory constant (Ki) in assay [1] worked out at 0.17 µM.

In assay [1], `COc1cc(N(C)CCCN(C)C)c2[nH]c(C(=O)Nc3ccc(N4CCOCC4)cc3)cc(=O)c2c1` showed a Ki of 0.292 µM. The compound `COc1cc(N2CC[C@H](N(C)C)C2)c2[nH]c(C(=O)Nc3ccc(N4CCOCC4)cc3)cc(=O)c2c1` registered a Ki in assay [1] above 1 µM. As for `COc1cc(N(C)C2CCN(C)C2)c2[nH]c(C(=O)Nc3ccc(N4CCOCC4)cc3)cc(=O)c2c1` (stereo not given), the inhibitory constant (Ki) in assay [1] is above 1 µM. `COc1cc(C(=O)Nc2ccc(N3CCOCC3)cc2)nc2c(N3CCN(C)CC3)cc(F)cc12` registered a Ki in assay [1] of 0.03 µM. That is a double-digit nanomolar value.

In assay [1], `CNc1cc(C(=O)Nc2ccc(N3CCOCC3)cc2)nc2c(N3CCN(C)CC3)cc(OC)cc12` registered a Ki of 1.3 µM. This Ki lies about 43-fold higher than the previous one.

For the compound `COc1cc(N2CCN(C)CC2)c2[nH]c(C(=O)Nc3ccc(N4CCOCC4)cc3)cc(=O)c2c1`, the Intrinsic activity in assay [2] was -34%. The compound also came in with an inhibitory constant (Ki) in assay [1] of 0.0035 µM. In turn, `COc1cc(N2CC[C@@H](N(C)C)C2)c2[nH]c(C(=O)Nc3ccc(N4CCOCC4)cc3)cc(=O)c2c1` showed a Ki in assay [1] of 0.035 µM. Turning to `COc1cc(N2CCCN(C)CC2)c2[nH]c(C(=O)Nc3ccc(N4CCOCC4)cc3)cc(=O)c2c1`, the Intrinsic activity in assay [2] was -34%. In assay [1], this compound came in with a Ki of 0.0009 µM.

As for `CN1CCN(c2cc(F)cc3c(=O)cc(C(=O)Nc4ccc(N5CCOCC5)cc4)[nH]c23)CC1`, the Intrinsic activity in assay [2] was -34%. In assay [1], this compound yielded a Ki of 0.0093 µM. Turning to `COc1cc(N2CCN(C)CC2)c2nc(C(=O)Nc3ccc(N4CCOCC4)cc3)cc(N(C)C)c2c1`, the Ki in assay [1] is 0.051 µM.
